Bioassay records as filed in PubChem.
WT yeast gro inh – growth inhibition of WT yeast, mitochondrial fusion screen | inhibition, % at 10 µM | mitochondrial fusion phenotypic screen, WT strain | 190,000 tested, 2.1% active; in the data active = inhibition above about 58%; tested in S. cerevisiae
Lmaj promast – Leishmania major promastigote growth inhibition; Leishmania major promastigotes, resazurin fluorescence viability; inhibition, % at 10 µM; 200,000 tested, 9% active; AID 1063; in the data active = inhibition above about 50%;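 also: promastigotes grown with compound for 44 hours at 28 °C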
PMI act satM6P – PMI (human) activation, high substrate; P34949; coupled PMI enzyme assay, resazurin fluorescence, 20 min; hits give high values; 1 = untreated enzyme, 0 = substrate-free blank; activation factor at 20 µM; 190,000 tested, 0.34% active;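 active = activation factor of 2 or more at 20 µM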
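Test system: human phosphomannose isomerase with PGI, G6PDH, diaphorase coupling enzymes; amount: 15 ng/mL PMI; incubation: enzyme reaction with compound 20 min at room temperature; technique: resorufin fluorescence (Ex 544/Em 590 nm) from resazurin via diaphorase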
PMI activator – phosphomannose isomerase (human) activation | P34949 | purified human PMI, coupled resazurin fluorescence, 20 min; hits give high values; 1 = vehicle control, 0 substrate-free wells | activation factor at 20 µM | 190,000 tested, 0.005% active;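 active = activation factor of 2 or more at 20 µM, relative to plate controls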
Calpain2 inh – blocks pig calpain II enzyme activity; 220,000 tested, 0.37% active; inhibition, % at 16 µM; AID 1236; purified calpain II, fluorogenic peptide substrate, 30 min;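 active = inhibition above about 50%, limit read from the data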
Rad51 HR inh – blocks human Rad51 in homologous recombination; Q06609; hRad51 DNA strand exchange, fluorescence dequenching; inhibition, % at 10 µM; 200,000 tested, 0.085% active;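 active = inhibition above 40% at the single screening dose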
Target sequence (Q06609 whole entry, looked up): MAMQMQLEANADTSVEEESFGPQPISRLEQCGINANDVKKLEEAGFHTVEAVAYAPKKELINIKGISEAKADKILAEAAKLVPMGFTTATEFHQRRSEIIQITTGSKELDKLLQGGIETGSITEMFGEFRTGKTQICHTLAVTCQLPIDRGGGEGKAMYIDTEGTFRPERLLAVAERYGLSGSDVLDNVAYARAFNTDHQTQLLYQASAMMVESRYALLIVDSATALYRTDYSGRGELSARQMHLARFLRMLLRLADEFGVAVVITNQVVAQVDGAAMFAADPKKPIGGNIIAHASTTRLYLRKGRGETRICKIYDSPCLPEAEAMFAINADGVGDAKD
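Test system – preformed human Rad51 ssDNA filaments · Reagent – Donor/quencher-labelled 47-bp dsDNA substrate · Incubation – 37 °C 15-min filament assembly, 30-min compound preincubation, 15-min exchange · Signal – FRET fluorescence dequenching, excitation 485 nm, emission 520 nm · Read-out – percent inhibition from fluorescence, normalised to plate control and blank means · Benchmarks – plate control and blank wells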
Large screens that a line does not name were inactive. A selection: hits, their analogues and other compounds. The true share with any hit is near 9.8%.

CCOC(=O)C1=NN(c2ccccc2)C(=O)/C1=C\c1ccc(N(C)C)cc1	Lmaj promast 89
O=C(Cn1c(=O)n(-c2ccccc2)c(=O)c2sccc21)NCc1ccccc1	none
C=CCN=c1scc(-c2ccco2)n1/N=C/c1ccc(O)c(O)c1O	none (no result: WT yeast gro inh, Lmaj promast, PMI act satM6P, PMI activator, Rad51 HR inh)
FC(F)(F)c1nc(-c2cccs2)ncc1-c1nnnn1-c1ccc(Cl)cc1	WT yeast gro inh 77
COc1ccc(-n2cc(-c3ccccc3)[n+]3c2CCCCC3)cc1	Lmaj promast 100
O=C(Nc1ncc(Cc2ccc(C(F)(F)F)cc2)s1)c1ccc(-c2cccc([N+](=O)[O-])c2)o1	Lmaj promast 90
O=C(c1ccc2[nH]c3c(c2c1)CCCC3)N1CCN(c2ccc(F)cc2)CC1	WT yeast gro inh 74, Lmaj promast 60
CO/N=C/CC(=O)c1cnc(-c2ccc(Cl)cc2)s1	none
Cc1oc(-c2ccccc2)cc1C(=O)Nc1ccccc1	none
C=CCO/N=C(/C)c1ccc(Oc2cnccn2)cc1	none
Cc1c(Cl)cccc1NC(=O)COC(=O)c1c2c(nc3ccccc13)CCN(Cc1ccccc1)C2	Lmaj promast 99
O=S(=O)(c1ccccc1)c1nc(Nc2ccccc2N2CCOCC2)sc1Cl	Lmaj promast 56
CC(C)CN1C(=O)C(=Nc2cccnc2)c2ccccc21	Lmaj promast 82
COC(=O)c1ccc(NC(=O)[C@H](C)NC(N)=O)cc1	none (no result: WT yeast gro inh, Lmaj promast, PMI act satM6P, PMI activator)
COc1cccc(-c2cc(C(=O)Nc3c(C)nn(Cc4ccccc4)c3C)no2)c1	none
CSc1nc(SCC(=O)NC(c2ccccc2)c2ccccc2)c2c3c(sc2n1)CN(C)CC3	Lmaj promast 71
COC(=O)c1ccccc1NC(=O)Cn1c(=O)oc2ccc(Cl)cc21	none
CC(=O)N1CCc2cc(Br)cc(S(=O)(=O)CCC(=O)N3CCN(c4ccccn4)CC3)c21	none
COc1c(C)cc(C(=O)C2CCCN(C(=O)c3cccc(F)c3)C2)cc1C (stereo not drawn)	none (no result: Rad51 HR inh)
Cc1ccc(Nc2nnc(SCC(=O)Nc3cccnc3Cl)s2)cc1C	Lmaj promast 83
O=S(=O)(/C=C/c1ccccc1)N1CCN(c2nc(-c3ccccc3)nc3ccccc23)CC1	Lmaj promast 65
CCSc1nnc(-c2cnn(-c3ccccc3)c2-n2cccc2)n1C	none
CC(=O)c1cccc(CN2CCCC(CCC(=O)NCc3ccc(F)c(F)c3)C2)c1 (stereo not drawn)	Lmaj promast 98
CSc1cccc(CN2CCN(Cc3ccccc3)C(CCO)C2)c1 (stereo not drawn)	Lmaj promast 84
COc1ccc(C(=O)Oc2c(CN3CCOCC3)cc(Cl)c3cccnc23)cc1OC	Lmaj promast 96.6 (no result: PMI act satM6P, PMI activator, Calpain2 inh)
O=C(N/N=C/c1ccc(O)c2ncccc12)c1cccc(Br)c1	Lmaj promast 100
CSCCC(NC(=O)c1cc(C(C)(C)C)oc1C)C(=O)O (stereo not drawn)	none
Nc1nn2cc(-c3ccccc3)nc2c2ccccc12	Lmaj promast 87
CSc1nc(SCC(=O)O)c2sc3nc(-c4ccccc4)c4c(c3c2n1)CCC4	Calpain2 inh 90 (no result: WT yeast gro inh, Lmaj promast, PMI act satM6P, PMI activator)
CCOC(=O)CN(C(=O)COc1ccc2c(C)cc(=O)oc2c1)c1ccc(OCC)cc1	none (no result: Rad51 HR inh)
Cn1c(=O)n(Cc2ccccc2Br)c2ccccc21	none
O=C(Nc1ccc(OC(F)(F)C(F)F)c(NC(=O)c2cccc(F)c2)c1)c1cccc(F)c1	none
COc1ccc(/C=N/N=C2/NC(=O)CC(C(=O)O)S2)cc1 (stereo not drawn)	Lmaj promast 58
CC1CC(C)(C)NC(=S)N1CC(=O)N1CCN(Cc2ccc3c(c2)OCO3)CC1 (stereo not drawn)	none
CC(=O)c1ccc(N2CCN(C(=O)C3(S(=O)(=O)c4ccc(Cl)cc4)CC3)CC2)cc1	none
CN(c1ccc(C(=O)NCCSCc2ccccc2)cc1)S(=O)(=O)c1ccccc1	Lmaj promast 82
O=C(NCc1ccc(F)cc1)c1ccc(S(=O)(=O)Nc2cccc(C(F)(F)F)c2)cc1	Lmaj promast 66
O=C(CCn1cccc1)Nc1ccc(OC(F)(F)F)cc1	none
COc1ccc(Br)cc1-c1nc(CCl)cs1	none
COc1ccc2[nH]c(C(=O)O)c(CCN3C(=O)c4cccc([N+](=O)[O-])c4C3=O)c2c1	none (no result: WT yeast gro inh, Lmaj promast, PMI act satM6P, PMI activator)
CCn1c(CSCc2ccc(F)cc2)nnc1SCC(=O)N1CCN(c2ccccc2)CC1	Lmaj promast 63
COc1ccc(CCN(C)S(=O)(=O)c2ccc(Cl)nc2)cc1OC	none
O=C(c1ccncc1)N1N=C(C2CCCCC2)CC1(O)C(F)(F)F (stereo not drawn)	none
CCOC(=O)c1ccc(NC(=S)N(CCN2CCCCCC2)Cc2cccs2)cc1	Lmaj promast 96
Clc1ccc(-c2ccc(CNCC3CCCO3)o2)cc1 (stereo not drawn)	none (no result: WT yeast gro inh, Lmaj promast, PMI act satM6P, PMI activator)
CCn1c(COc2cccc(C)c2C)nnc1SCC(=O)Nc1cc(C)on1	none
COc1ccc(NC(=O)c2cc(-c3ccccc3)oc2C)cc1	Lmaj promast 55.8
O=C(/C=C/c1ccccc1)NC(NC(=S)Nc1ccc(Cl)cc1Cl)C(Cl)(Cl)Cl (stereo not drawn)	Lmaj promast 59
c1ccc(CN2CCOCC2)cc1	none
Cc1ccc(NC(=O)/C=C/c2ccc([N+](=O)[O-])s2)cc1	Lmaj promast 97
CCCc1cc(C(=O)Nc2cccc(C(C)=O)c2)no1	none
Cc1cccc(NC(=S)N2CCC(N(C)CC3CCCO3)CC2)c1C (stereo not drawn)	Lmaj promast 82
COc1ccccc1-c1c(C)c(C)nc(N)c1C#N	none
CCOC(=O)c1ccc(N=c2sc(C(=O)OC)cc(=O)n2Cc2ccc3c(c2)OCO3)cc1	Lmaj promast 100.0
CCCN1CCC(NC(=S)Nc2ccc(S(N)(=O)=O)cc2)CC1	none (no result: Rad51 HR inh)
COC(=O)c1nc(-n2nc(C)cc2C)ccc1Cl	none
O=C(N1CCN(c2cccc(Cl)c2)CC1)C1(S(=O)(=O)c2ccc(Cl)cc2)CC1	Lmaj promast 99
CC(C)Cn1cc(F)c(=O)n(CC(C)C)c1=O	none
O=C(COc1ccccc1)NCC(=O)N/N=C/c1ccco1	Lmaj promast 56.0
O=C(Nc1ccccc1)Nc1ccc(Cl)c([N+](=O)[O-])c1	WT yeast gro inh 82, Lmaj promast 53
Cn1c(SCc2cccc([N+](=O)[O-])c2)nc2c(c1=O)SCC2	none
COc1ccc(Sc2nc(-c3ccccn3)ncc2OC)cc1	Lmaj promast 101
CCOC(=O)C1(CCCc2ccccc2)CCN(C(=O)c2ccoc2)CC1	none (no result: Rad51 HR inh)
Fc1cccc(NC(=S)N2CCCCC2)c1	none (no result: Rad51 HR inh)
COc1cc(Cl)cc2c1Sc1ccccc1/C2=C/CCN(C)C	Lmaj promast 59
NC(=O)COc1ccc(/C=N/NS(=O)(=O)c2ccccc2)cc1	none
CC1Cc2ccccc2N1C1=CC(=O)CCC1 (stereo not drawn)	Lmaj promast 98
COc1ccc(/C=N/NC(=S)SC)cc1OC	WT yeast gro inh 61
Cc1ccc2[nH]c3c(c2c1)CN(C(=O)CN1CCN(c2cccc(C)c2C)CC1)CC3	Lmaj promast 66
COc1ccc(-c2cc(C(=O)Nc3nc4ccccc4s3)c3ccccc3n2)cc1OC	Lmaj promast 98
CCOc1ccc(C(=O)Nc2ncccc2Cl)cc1	none
COc1cc(C(=O)NCCC(C)C)ccc1OCc1ccc(Cl)cc1Cl	Lmaj promast 97
CCCC(=O)N1CC(=O)Nc2ccc(F)cc2C1c1ccccc1 (stereo not drawn)	none
O=Cc1cnc(N2CCOCC2)nc1	none
